PMC4355479 (Molecular cell, 2015)

Experiments:
[1] = system: MZM-REP protein of Mib1 with deletion of residues 315-330; experiment: ITC with crystallization construct MZM-REP; assay type: binding; settings: Table S1
Summary of the method: (§1)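 MZM-REP protein is expressed as an N-terminal His6-SUMO fusion and loaded in the ITC cell at 42 μM, 25 C, stirred at 1000 RPM. Jag1 tail polypeptide is the titrant. Binding parameters come from a one-site binding model fit.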

[2] = system: Mib1 with deletion of either the MZM or REP region; experiment: Co-immunoprecipitation with Mib1 lacking MZM or REP region; assay type: cell-based; settings: HEK293T cells, Figure S1A
mutated Mib1 (ΔRNG) = experiment: Co-immunoprecipitation with Mib1 mutated at MZM and/or REP interface; assay type: cell-based; settings: HEK293T cells, Figure 5D
Summary of the method: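 Myc-tagged Mib1 (ΔRNG) and V5-tagged Jag1 co-transfected into sub-confluent HEK293T cells by lipofection. After 48 hr, cells lysed on ice in 0.5% Fos-Choline 12, 50 mM HEPES pH 7.4, 150 mM NaCl, DTT, ZnCl2, CaCl2 and protease inhibitors. Cleared lysate incubated with anti-V5 agarose for 1 hr at 4 C. Beads washed 3x, then analysed by anti-Myc and anti-V5 Western blot.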

[3] = system: Mib1 with Asp to Asn mutations in one or both Mib repeat(s); experiment: Co-immunoprecipitation with Mib1 Asp to Asn mutants in one or both Mib repeat; assay type: cell-based; settings: HEK293T cells, Figure S3D
MZM-REP, REP mutant = experiment: ITC with REP mutant of MZM-REP; assay type: binding; settings: 25 C; 42 μM; HEPES pH 7.4, 500 mM NaCl; REP side mutated; Figure 5C
Summary of the method: as §1

effect of Mib1 Δ315-330 deletion on binding to Jag1 [1] | Substance | co-immunoprecipitation with Mib1 lacking MZM or REP region [2] | co-immunoprecipitation with Mib1, both interfaces mutated (mutated Mib1 (ΔRNG); both interfaces in combination) | co-immunoprecipitation with Mib1, MZM interface mutated (mutated Mib1 (ΔRNG); mutation targeting MZM:N-box interface alone) | co-immunoprecipitation with Mib1, REP interface mutated (mutated Mib1 (ΔRNG); mutation targeting REP:C-box interface alone) | contribution of Mib repeats to C-box binding, co-immunoprecipitation [3] | binding to REP mutant by ITC (MZM-REP, REP mutant)
does not deleteriously affect binding | Jag1: Jag1 construct, V5-tagged in co-immunoprecipitation | eliminates co-immunoprecipitation (co-IP) | prevent co-immunoprecipitation | prevent co-immunoprecipitation | prevent co-immunoprecipitation | first Mib repeat exerts a dominant role in C-box binding | –
– | full-length tail: Jag1 intracellular tail; HA-tagged in ubiquitin transfer; as DLL4 chimera in reporter assay | – | – | – | – | – | attenuates binding
